Data published in PMC3729426 (Chemistry (Weinheim an der Bergstrasse, Germany), 2012).
Ends that are not written are not given here. Lumi4(Tb) = Lumi4(Tb) terbium luminescent complex

Experiments:
[1] = test system: MDCKII cells; assay type: cell-based, canine; settings: summary of microscopic observations at higher concentrations
In short: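 MDCKII cells were incubated 30 min at 37 °C in DMEM with FBS, or serum-free, with Tb3+ complex–peptide conjugates at 5, 20 or 60 μM. In one condition, 5 μM conjugate was combined with 30 μM unconjugated Arg9. Live cells were imaged by time-gated luminescence microscopy (10 μs delay, λex 365 nm, λem 540 ± 10 nm) to score punctate versus diffuse cytoplasmic/nuclear distribution.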

[2] = test system: MDCKII cells

| Substance | mechanism of delivery mediated by the CPP [1] | intracellular disulfide reduction observed microscopically [2] | fluorescein signal distribution immediately after washing ([2]; MDCKII cells, 17 (10 μM), serum-free medium, 10 min, 37 °C, continuous wave fluorescence) | fluorescein signal distribution 2 h post-wash ([2]; MDCKII cells, 17 (10 μM), serum-free medium, 10 min, imaged 2 h post-wash) | Tb3+-to-fluorescein LRET emission ratio (520 nm/540 nm), 2 h post-wash versus immediate ([2]; MDCKII cells, nuclear region, 17 (10 μM), 4 separate experiments) |
| --- | --- | --- | --- | --- | --- |
| 3: an N-terminal fusion of Lumi4(Tb) to Tat (49–57) ({Lumi4(Tb)}-RKKRRQRRR; UniProt P04608 49-57, looked up, fragment) [compound 3] | non-endocytic, cytoplasmic delivery | – | – | – | – |
| 17: cysteine amide-linked heterodimer of Lumi4 and TEGTMP coupled via a disulfide bond to the peptide Cys-TAT(47–57)-Lys(FAM) [compound 17] | non-endocytic, cytoplasmic delivery | its disulfide bond is reduced in the cytoplasm and nucleus | primarily diffuse throughout the cytoplasm and nucleus | punctate staining pattern predominant | significantly reduced |
